As a reminder, the MIC is the lowest concentration that inhibits growth of the organism. High values mean a less susceptible organism, low ones a more susceptible organism.

Converted amounts (≈) assume the structure as drawn.

This assay deals with Staphylococcus aureus. Nature of the assay: In vitro antibacterial activity for minimum inhibition concentration (MIC) required to inhibit growth of Staphylococcus aureus. The class given is functional. An outline of the steps:
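Broth microdilution in brain/heart infusion broth, inoculated with a standardized suspension to a final 10^5 viable cells/mL. Incubation 20 h at 37 °C. MIC read as the lowest concentration preventing visible growth.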
`CC[C@H]1CCN[C@@H](C(=O)N[C@@H]([C@H]2O[C@H](SC)[C@H](O)[C@@H](O)[C@H]2O)[C@H](C)Cl)C1`: the lowest concentration to inhibit growth (MIC) was 250 µg/mL (≈ 608 µM).

Molecule `CCc1ccc(C(=O)NC(C(C)Cl)C2OC(SC)C(O)C(O)C2O)nc1` (stereo not drawn) came in with an MIC of 62.5 µg/mL (≈ 154 µM). This MIC is about 4-fold lower than that of the molecule before. The result for `CSC1OC(C(NC(=O)[C@H]2CCC[C@@H](C)N2)C(C)Cl)C(O)C(O)C1O` (stereo partly drawn) reads above 25 µg/mL. The value for `CC[C@H]1CC[C@@H](C(=O)NC(C(C)Cl)C2OC(SC)C(O)C(O)C2O)NC1` (stereo partly drawn) was 2 µg/mL (≈ 4.87 µM); that for `CC[C@@H]1CCC[C@H](C(=O)NC(C(C)Cl)C2OC(SC)C(O)C(O)C2O)N1` (stereo partly drawn) was above 25 µg/mL. Molecule `CSC1OC(C(NC(=O)[C@@H]2CCC[C@H](C)N2)C(C)Cl)C(O)C(O)C1O` (stereo partly drawn) gave an MIC above 25 µg/mL.

Regarding `CSC1OC(C(NC(=O)c2cc(C(C)(C)C)ccn2)C(C)Cl)C(O)C(O)C1O` (stereo not drawn), the minimal inhibitory concentration (MIC) is above 100 µg/mL. Molecule `CC[C@H]1CCN(CCO)[C@@H](C(=O)NC(C(C)Cl)C2OC(SC)C(O)C(O)C2O)C1` (stereo partly drawn) came in with an MIC above 160 µg/mL. The result for `CSC1OC(C(NC(=O)[C@@H]2CCN2)C(C)Cl)C(O)C(O)C1O` (stereo partly drawn) reads 25 µg/mL (≈ 70.5 µM); that for `CSC1OC(C(NC(=O)c2cccnc2)C(C)Cl)C(O)C(O)C1O` (stereo not drawn), above 100 µg/mL; that for `CSC1OC(C(NC(=O)[C@H]2CCCCN2C)C(C)Cl)C(O)C(O)C1O` (stereo partly drawn), above 100 µg/mL. The value for `CCC[C@H]1CCN[C@@H](C(=O)NC(C(C)Cl)C2OC(SC)C(O)C(O)C2O)C1` (stereo partly drawn) was above 25 µg/mL. The value for `CCCCCCCCc1ccnc(C(=O)NC(C(C)Cl)C2OC(SC)C(O)C(O)C2O)c1` (stereo not drawn) was above 10 µg/mL; that for `CSC1OC(C(NC(=O)[C@H]2CC3CCN2CC3)C(C)Cl)C(O)C(O)C1O` (stereo partly drawn) was 50 µg/mL (≈ 122 µM).

The molecule `CS[C@H]1O[C@H](C(NC(=O)C2CCNCC2)C(C)Cl)[C@H](O)[C@H](O)[C@H]1O` (stereo partly drawn) gave an MIC above 80 µg/mL.

With `CSC1OC(C(NC(=O)c2ncccc2C)C(C)Cl)C(O)C(O)C1O` (stereo not drawn), the MIC is above 100 µg/mL.

As for `CCCCCC[C@H]1CCN[C@@H](C(=O)NC(C(C)Cl)C2OC(SC)C(O)C(O)C2O)C1` (stereo partly drawn), 0.5 µg/mL (≈ 1.07 µM) was the least that counted as inhibitory (MIC). The result for `CCC[C@@H]1CCN[C@H](C(=O)NC(C(C)Cl)C2OC(SC)C(O)C(O)C2O)C1` (stereo partly drawn) reads 0.5 µg/mL (≈ 1.18 µM); that for `CCCCCC[C@@H]1CCN[C@H](C(=O)NC(C(C)Cl)C2OC(SC)C(O)C(O)C2O)C1` (stereo partly drawn), 0.03 µg/mL (≈ 0.0642 µM); that for `CSC1OC(C(NC(=O)c2ccccn2)C(C)Cl)C(O)C(O)C1O` (stereo not drawn), 62.5 µg/mL (≈ 166 µM). The value for `CSC1OC(C(NC(=O)[C@@H]2CCCCN2C)C(C)Cl)C(O)C(O)C1O` (stereo partly drawn) was 3.9 µg/mL (≈ 9.83 µM). The result for `CCCC[C@@H]1CCN(CCO)[C@H](C(=O)NC(C(C)Cl)C2OC(SC)C(O)C(O)C2O)C1` (stereo partly drawn) reads 0.16 µg/mL (≈ 0.331 µM). Molecule `CSC1OC(C(NC(=O)c2ccncc2)C(C)Cl)C(O)C(O)C1O` (stereo not drawn) registered an MIC above 1000 µg/mL. Molecule `CSC1OC(C(NC(=O)[C@@H]2CCCCN2)C(C)Cl)C(O)C(O)C1O` (stereo partly drawn) gave an MIC of 3.9 µg/mL (≈ 10.2 µM). The value for `CC[C@@H]1CC[C@H](C(=O)NC(C(C)Cl)C2OC(SC)C(O)C(O)C2O)NC1` (stereo partly drawn) was 2.5 µg/mL (≈ 6.08 µM); that for `CSC1OC(C(NC(=O)[C@H]2C[C@@H](C(C)(C)C)CCN2)C(C)Cl)C(O)C(O)C1O` (stereo partly drawn) was above 25 µg/mL; that for `CC[C@@H]1CCN(CCO)[C@H](C(=O)NC(C(C)Cl)C2OC(SC)C(O)C(O)C2O)C1` (stereo partly drawn) was 2.5 µg/mL (≈ 5.49 µM). The result for `CSC1OC(C(NC(=O)[C@H]2CCCNC2)C(C)Cl)C(O)C(O)C1O` (stereo partly drawn) reads above 80 µg/mL. The result for `CSC1OC(C(NC(=O)[C@H]2NCCCC2C)C(C)Cl)C(O)C(O)C1O` (stereo partly drawn) reads 12.5 µg/mL (≈ 31.5 µM).

In the case of `CSC1OC(C(NC(=O)[C@@H]2CCCCCN2)C(C)Cl)C(O)C(O)C1O` (stereo partly drawn), 1.56 µg/mL (≈ 3.93 µM) was the least that counted as inhibitory (MIC). In turn, `CCCC[C@H]1CCN[C@@H](C(=O)NC(C(C)Cl)C2OC(SC)C(O)C(O)C2O)C1` (stereo partly drawn) registered an MIC of 31.2 µg/mL (≈ 71.1 µM). The value for `CSC1OC(C(NC(=O)[C@@H]2CC3CCN2CC3)C(C)Cl)C(O)C(O)C1O` (stereo partly drawn) was above 100 µg/mL; that for `CCCCCCc1ccnc(C(=O)NC(C(C)Cl)C2OC(SC)C(O)C(O)C2O)c1` (stereo not drawn) was 50 µg/mL (≈ 108 µM); that for `CSC1OC(C(NC(=O)[C@@H]2CCCNC2)C(C)Cl)C(O)C(O)C1O` (stereo partly drawn) was above 80 µg/mL. The value for `CSC1OC(C(NC(=O)c2cccc(C)n2)C(C)Cl)C(O)C(O)C1O` (stereo not drawn) was above 25 µg/mL. On to `CSC1OC(C(NC(=O)[C@H]2CCCCN2)C(C)Cl)C(O)C(O)C1O` (stereo partly drawn), for which the lowest concentration to inhibit growth (MIC) was 25 µg/mL (≈ 65.3 µM). The result for `CSC1OC(C(NC(=O)[C@H]2CCCCCN2)C(C)Cl)C(O)C(O)C1O` (stereo partly drawn) reads above 100 µg/mL; that for `CCCCCC[C@@H]1CCN(C)[C@H](C(=O)NC(C(C)Cl)C2OC(SC)C(O)C(O)C2O)C1` (stereo partly drawn), 0.3 µg/mL (≈ 0.624 µM); that for `CCc1ccnc(C(=O)NC(C(C)Cl)C2OC(SC)C(O)C(O)C2O)c1` (stereo not drawn), 1000 µg/mL (≈ 2470 µM). The value for `CC[C@H]1CCC[C@@H](C(=O)NC(C(C)Cl)C2OC(SC)C(O)C(O)C2O)N1` (stereo partly drawn) was above 25 µg/mL. `CCCC[C@@H]1CCN[C@H](C(=O)NC(C(C)Cl)C2OC(SC)C(O)C(O)C2O)C1` (stereo partly drawn) displayed an MIC of 0.06 µg/mL (≈ 0.137 µM). The value for `CC[C@@H]1CCN(C)[C@H](C(=O)NC(C(C)Cl)C2OC(SC)C(O)C(O)C2O)C1` (stereo partly drawn) was 0.2 µg/mL (≈ 0.471 µM); that for `CC[C@H]1CCN(C)[C@@H](C(=O)NC(C(C)Cl)C2OC(SC)C(O)C(O)C2O)C1` (stereo partly drawn) was above 100 µg/mL. `CCCCCCCC[C@@H]1CCN[C@H](C(=O)NC(C(C)Cl)C2OC(SC)C(O)C(O)C2O)C1` (stereo partly drawn) came in with an MIC of 0.3 µg/mL (≈ 0.606 µM). The result for `CCCc1ccnc(C(=O)NC(C(C)Cl)C2OC(SC)C(O)C(O)C2O)c1` (stereo not drawn) reads above 100 µg/mL.

With `CCc1cccc(C(=O)NC(C(C)Cl)C2OC(SC)C(O)C(O)C2O)n1` (stereo not drawn), the MIC was above 25 µg/mL. As to `CSC1OC(C(NC(=O)[C@@H]2C[C@H](C(C)(C)C)CCN2)C(C)Cl)C(O)C(O)C1O` (stereo partly drawn), the MIC stood at 2 µg/mL (≈ 4.56 µM). `CSC1OC(C(NC(=O)[C@@H]2NCCC[C@@H]2C)C(C)Cl)C(O)C(O)C1O` (stereo partly drawn): the MIC was 25 µg/mL (≈ 63 µM).
